Bioassay records deposited in PubChem BioAssay by several laboratories.
An excerpt weighted towards active compounds, which were near 1.6% of everything screened.
SR-BI HDL uptake: inhibitors of mouse SR-BI mediated HDL lipid uptake. Q61009. ldlA[mSR-BI] CHO cells, DiI-HDL uptake fluorescence, 3 h. inhibition, % at 12.5 µM. 0.96% of 320,000 active. AID 488896;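 active = mean replicate inhibition of at least 70% and a set share of replicates each scoring 70 or more; inconclusive = meets just one of the two criteria; inactive = fails both criteria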
Target sequence (Q61009 whole entry, looked up): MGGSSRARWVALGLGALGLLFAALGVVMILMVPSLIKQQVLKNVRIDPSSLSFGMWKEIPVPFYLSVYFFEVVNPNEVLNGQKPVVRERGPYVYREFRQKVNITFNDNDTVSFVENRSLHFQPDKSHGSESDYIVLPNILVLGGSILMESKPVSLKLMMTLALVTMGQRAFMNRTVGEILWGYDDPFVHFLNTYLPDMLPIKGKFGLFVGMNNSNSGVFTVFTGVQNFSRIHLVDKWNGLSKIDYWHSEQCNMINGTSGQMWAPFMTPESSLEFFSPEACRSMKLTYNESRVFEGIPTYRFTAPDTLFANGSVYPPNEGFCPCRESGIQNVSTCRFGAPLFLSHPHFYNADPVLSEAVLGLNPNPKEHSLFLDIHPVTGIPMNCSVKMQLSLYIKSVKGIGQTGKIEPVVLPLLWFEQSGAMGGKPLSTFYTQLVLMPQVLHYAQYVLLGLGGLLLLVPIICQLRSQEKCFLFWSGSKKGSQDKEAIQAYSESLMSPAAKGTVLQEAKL
A1 inh: inhibitors of the anti-apoptotic protein A1, read as caspase activation. MEF A1-2A-BIM cells, Caspase-Glo 3/7 luminescence, 3 h; percent of clofoctol response, vehicle zero. 0.066% of 330,000 active. caspase activation, % (no concentration beside the values);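 active = over half of replicate activation scores above 10%, or exactly half above 10 with the replicate mean above 10; inconclusive = replicate mean below 10 yet half the replicates above 10; inactive = over half of replicates below 10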
Vif imaging: HIV Vif inhibition | HEK293T cells, Vif self-association by quenched fluorescence, imaging, 24 h | inhibition, % at 7.49 µM | 0.35% of 340,000 active; in the data active = inhibition above about 50%, passing the limit was not always enough; inconclusive = no clear call, values can overlap the other calls; inactive = below about 31%
H9c2 TAG inh: reduces triacylglycerol accumulation in H9c2 cells. Nile Red lipid (TAG) fluorescence; cells loaded with 200 µM oleic acid. inhibition, % at 12.5 µM. 0.66% of 230,000 active;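 active = pattern-corrected inhibition of lipid staining of at least 50% with the nuclear-stain viability signal not falling by more than 50%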
SR-BI uptake up: activators of SR-BI mediated HDL lipid uptake; 0.096% of 320,000 active; CHO ldlA[mSR-BI] cells, DiI-HDL uptake fluorescence, 3 h; 100 = double the neutral-control signal; activation, % at 12.5 µM;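 active = mean replicate activation of at least 60% and every replicate at or above 60%; inconclusive = mean or all-replicate condition met, but not both; inactive = mean below 60% and not all replicates reaching 60%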
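Material: SR-BI-overexpressing, LDLR-lacking CHO cells; schedule: compound exposure 3 h, 37 °C; reagent: DiI-labelled HDL at 10 µg/mL final; technique: bottom-read fluorescence, 550/595 nm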
DiI quencher: DiI fluorescence quenching in cell-free counter-screen. AC50, µM (top dose mostly 35 µM). shares compounds with SR-BI HDL uptake. cell-free DiI-HDL fluorescence quenching, 30 min. 20% of 470 active;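 active = quenching, a falling signal, with AC50 below a set limit tied to the top valid dose, actives reach about 32 µM in these data; inconclusive = no clear call, values can overlap the other calls; inactive = rising signal, and the rest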
A number is an active result.

How did O=C(O)c1cc(N2C(=O)C=CC2=O)cc(N2C(=O)C=CC2=O)c1 do in these assays?
SR-BI HDL uptake: inactive; Vif imaging: inactive; H9c2 TAG inh: inactive; SR-BI uptake up: inactive; DiI quencher: inactive

Results for Cc1c(C(=O)OCC2CCCO2)[nH]c2c1C(=O)CC(c1ccco1)C2 (configuration not stated) ?
SR-BI HDL uptake: inactive; A1 inh: inactive; Vif imaging: inactive; H9c2 TAG inh: 56.2; SR-BI uptake up: inactive; DiI quencher: inactive

What do the screens show for `COCCCN(C(=O)c1ccco1)c1nc(-c2ccc(OC)cc2)cs1`?
SR-BI HDL uptake: 110.8; A1 inh: inactive; Vif imaging: inactive; H9c2 TAG inh: inactive; SR-BI uptake up: inactive; DiI quencher: inactive

What do the screens show for `O=C(NC1CCCC1)C(c1c[nH]c2ccccc12)N(C(=O)Cn1nnc(-c2ccc(Cl)cc2)n1)c1ccccc1` (configuration not stated)?
SR-BI HDL uptake: inactive; A1 inh: inactive; Vif imaging: inactive; H9c2 TAG inh: 77; SR-BI uptake up: inactive; DiI quencher: inactive

Results for CCn1c(SCC(=O)NNC(=O)c2ccc(OC)cc2)nnc1C1CC1 ?
A1 inh: inactive; Vif imaging: inactive

Results for COc1cc(C2C(C#N)=C(N)N(c3cccnc3)C3=C2C(=O)CCC3)ccc1O (configuration not stated) ?
SR-BI HDL uptake: inactive; A1 inh: inactive; Vif imaging: inactive; SR-BI uptake up: inactive

Results for CCOc1ccc(C(CC(=O)O)NC(=O)c2cccs2)cc1OC (configuration not stated) ?
SR-BI HDL uptake: inactive; A1 inh: inactive; Vif imaging: inactive; H9c2 TAG inh: inactive; SR-BI uptake up: inactive

What do the screens show for `Cc1ccc(-c2cc(C(=O)Nc3sc4c(c3C(=O)NCc3ccco3)CCC4)[nH]n2)c(O)c1`?
SR-BI HDL uptake: 82.6; A1 inh: inactive; Vif imaging: inactive; H9c2 TAG inh: inactive; SR-BI uptake up: inactive; DiI quencher: inactive

What do the screens show for `COc1ccc(C)cc1N(CC(=O)NC1CCCC1)C(=O)Cn1nnc(-c2ccc(C)o2)n1`?
SR-BI HDL uptake: 76; Vif imaging: inactive; SR-BI uptake up: inactive; DiI quencher: inactive

How did Cc1ccc(S(=O)(=O)Nc2nc3ccccc3nc2NCc2ccco2)cc1 do in these assays?
SR-BI HDL uptake: inactive; A1 inh: inactive; Vif imaging: inactive; SR-BI uptake up: inactive

How did CCC1CCCCN1C(=O)CSc1nnc(-c2ccco2)o1 (configuration not stated) do in these assays?
SR-BI HDL uptake: 76; A1 inh: inactive; Vif imaging: inactive; H9c2 TAG inh: inactive; SR-BI uptake up: inactive; DiI quencher: inactive

Results for CS(=O)(=O)c1ccc(C(=O)OCC(=O)NC23CC4CC(CC(C4)C2)C3)cc1[N+](=O)[O-] ?
SR-BI HDL uptake: inactive; A1 inh: inactive; SR-BI uptake up: inactive

How did Cc1cccc(Cn2cc(/C=C/[N+](=O)[O-])c3ccccc32)c1 do in these assays?
SR-BI HDL uptake: inactive; A1 inh: inactive; Vif imaging: inactive; H9c2 TAG inh: inactive; SR-BI uptake up: inactive

Results for Cn1c(CSc2nc3ccccc3s2)nc2ccccc21 ?
SR-BI HDL uptake: inactive; A1 inh: inactive; Vif imaging: inactive; SR-BI uptake up: inactive

How did O=C(OCc1ccc([N+](=O)[O-])cc1)c1cc(=O)c2ccccc2o1 do in these assays?
SR-BI HDL uptake: inactive; A1 inh: inactive; Vif imaging: inactive; SR-BI uptake up: inactive

What do the screens show for `C/C(CC(=O)NCc1ccccc1)=N\NC(N)=S`?
SR-BI HDL uptake: inactive; A1 inh: inactive; Vif imaging: inactive; H9c2 TAG inh: inactive; SR-BI uptake up: inactive

What do the screens show for `CCCCC1(C(=O)OCC)CC(CSC(=N)N)OC1=O` (configuration not stated)?
SR-BI HDL uptake: inactive; A1 inh: inactive; Vif imaging: inactive; H9c2 TAG inh: inactive; SR-BI uptake up: inactive
